Compounds with a hit are over-represented: about 4.6% of the library has one in this group of screens.
APP 5'UTR act: activators of APP 5'UTR luciferase reporter, primary screen, SH-SY5Y cells | SH-SY5Y APP 5'UTR luciferase reporter, luminescence; zero percent = DMSO vehicle wells | activation, % at 2 µM | 1% of 190,000 active | AID 1276, 2008;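 active = activation above a set limit, based on mean plus 3 SD of controls, cut at about 140% in these data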
Wee1 stabilizer: Wee1 degradation inhibitors, primary screen, cell-based, HeLa, Wee1K328M-luciferase, luminescence; reporter increase, % at 5 µM; 1.2% of 220,000 active; HeLa Luc-Wee1K328M stability; 100% = proteasome inhibitor MG132 effect; AID 1321, 2008;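 active = activation above the mean of all tested compounds plus 3 SD, set per screening run, cut at about 8.8% in these data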;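 note: cells exposed to compound for 20 h before luminescence read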
Target sequence (P30291 whole entry K328M): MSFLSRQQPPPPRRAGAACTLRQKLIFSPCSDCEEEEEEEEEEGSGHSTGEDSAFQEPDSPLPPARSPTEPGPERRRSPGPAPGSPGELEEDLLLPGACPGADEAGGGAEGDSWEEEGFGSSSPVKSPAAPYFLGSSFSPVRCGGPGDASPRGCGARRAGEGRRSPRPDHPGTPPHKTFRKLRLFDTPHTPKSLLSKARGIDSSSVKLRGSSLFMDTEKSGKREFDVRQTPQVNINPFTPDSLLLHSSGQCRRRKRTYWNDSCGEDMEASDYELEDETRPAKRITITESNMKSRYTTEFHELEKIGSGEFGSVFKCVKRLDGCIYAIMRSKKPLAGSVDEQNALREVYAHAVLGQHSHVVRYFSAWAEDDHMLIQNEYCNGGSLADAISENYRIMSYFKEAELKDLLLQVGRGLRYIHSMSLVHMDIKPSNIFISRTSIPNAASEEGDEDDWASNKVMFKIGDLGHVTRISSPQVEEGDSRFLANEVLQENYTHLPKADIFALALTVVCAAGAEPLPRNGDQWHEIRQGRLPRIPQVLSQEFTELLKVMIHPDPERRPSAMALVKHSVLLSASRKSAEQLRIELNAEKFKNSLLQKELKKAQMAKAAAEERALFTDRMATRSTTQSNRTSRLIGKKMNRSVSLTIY
NF-kB expr up: activators of NF-kB expression in neurons, primary screen, cell-based, HTS | 1.6% of 190,000 active | human neuronal cells, NF-kB reporter expression; hits give high values | fold change at 12.5 µM; in the data active = fold change above about 3.3
MDM2 E3 inh: MDM2-luciferase reporter signal enhancers, primary screen, MDM2 E3 ligase inhibitor project, cell-based, luminescence, 1536-well. E3 ubiquitin-protein ligase Mdm2 (Homo sapiens), Q00987. cell-based MDM2 ubiquitination luciferase reporter, 2 h; 0 = plate control, 100 = twice control, blank-subtracted. signal enhancement, % at 5 µM. 0.11% of 210,000 active. AID 1230, 2008;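 active = signal enhancement of 30% or more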;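 note: luminescence tracks abundance of the self-degrading MDM2-luciferase fusion protein; higher signal means inhibition of MDM2 E3 ligase activity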
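Buffer or medium: Cells held in DMEM | Assay system: Stable mammalian line carrying autodegrading MDM2–luciferase fusion reporter | Quantity: 2000 cells/well | Times: 4 h settle plus 2 h compound, 37 °C | Doses: One concentration, 5 µM, with 0.2% DMSO | Technique: Luminescence with SteadyLite reagent, 15 min at room temperature | Benchmarks: Plate controls and plate blanks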
STAT1 activator: STAT1 signaling activators, primary screen, cell-based, HTS, luciferase reporter. NIH 3T3 STAT1-luciferase reporter, IFN-gamma, luminescence; 100% = IFN-gamma alone, no compound. activation (% of control), % at 5.5 µM. 2.6% of 200,000 active. AID 932, 2007;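 active = activation above the screen-wide mean activation plus 3 SD, cut at about 130% in these data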
p97 inhibitor: inhibitors of human p97 ATPase, primary screen, biochemical | Transitional endoplasmic reticulum ATPase (Homo sapiens), P55072 | recombinant p97 ATPase, Kinase-Glo ATP luminescence, 3 h | inhibition, % at 8 µM | 0.42% of 220,000 active | AID 1481, 2009; in the data active = inhibition above about 15%
Hits are given with their value; - = inactive; . = not tested or not shown.

SMILES | APP 5'UTR act | Wee1 stabilizer | NF-kB expr up | MDM2 E3 inh | STAT1 activator | p97 inhibitor
O=C(CCOc1ccccc1)Nc1ccc([N+](=O)[O-])cc1 | - | - | - | - | - | -
COC(=O)c1ccc(OS(=O)(=O)N(C)C)cc1 | - | - | - | - | 129.9 | -
O=C(c1cc(-c2ccccc2)on1)N1CCCC1 | - | - | 4.11 | - | 132.2 | -
Fc1ccccc1N1CCN(c2ncnc3nc[nH]c23)CC1 | . | - | . | - | . | -
CN1CCc2c(C#N)c(N3CCCCC3)nc(NCc3ccccc3)c2C1 | - | - | - | - | - | -
O=C(O)CC12CC3CC(C1)CC(n1ncc(NCc4ccccc4Cl)c(Cl)c1=O)(C3)C2 | . | - | . | - | . | -
O=C(CCCOc1ccccc1)NC1CCCc2ccccc21 (stereo not drawn) | - | - | - | - | - | -
O=C(NCCCn1ccnc1)c1cc2c(ccc3ccccc32)o1 | - | - | - | - | - | -
CC(C)C(=O)Nc1ccc(NC(=O)c2ccc([N+](=O)[O-])cc2Cl)cc1 | - | - | - | - | - | -
Cc1ccc(S(=O)(=O)N2CCCCC2)cc1NC(=O)CNCc1ccco1 | . | - | . | - | . | -
CCS(=O)(=O)N1CCN(Cc2nc3ccccc3c(=O)[nH]2)CC1 | - | - | - | - | - | -
Cc1ccc(-n2nnnc2SCC(=O)Nc2sccc2C#N)cc1 | - | - | - | - | - | -
CCC(=O)Oc1ccc(NC(=O)CSCc2ccccc2)cc1 | - | - | - | - | - | -
S=c1nc(-c2ccccc2)oc2c1CCCC2 | - | - | 4 | - | 132 | -
C=CCNc1ncnc2c1cnn2-c1cccc(C)c1 | 211.9 | - | 4.97 | - | 141.5 | -
O=C(Cn1ncc(Cl)c(Cl)c1=O)NCC1CCCCC1 | - | - | - | 79.6 | - | -
CC(C)CCNC(=O)c1ccc(-c2ccccc2)cc1 | - | - | - | - | 132.2 | -
Cc1nn(C)cc1/C=C/C(=O)c1ccccc1 | 161 | - | 11 | - | - | -
Clc1ccc(-c2c[nH]c3ccccc23)nn1 | - | - | - | - | - | -
Cc1cc(/C=N/NC(=O)c2ccccc2F)c(C)n1-c1ccccc1 | - | - | - | - | 131.2 | -
O=c1c2sc(-c3ccccc3)cc2nc2n1CCC2 | - | - | 3.9 | - | - | -
CCOc1ccc(C(=O)Nc2cccc3ncccc23)cc1Br | - | - | - | - | - | -
COc1ccc(S(=O)CC(=O)Nc2ccccc2Cl)cc1 (stereo not drawn) | - | 9.7 | - | - | - | -
COCCNC(=O)Cn1cnc([N+](=O)[O-])n1 | - | 9.6 | - | - | - | -
CC(=O)C1=C(O)C(=O)N(c2ccc(O)cc2)C1c1ccc([N+](=O)[O-])cc1 (stereo not drawn) | - | 9.3 | - | - | - | -
SMILES | APP 5'UTR act | Wee1 stabilizer | NF-kB expr up | MDM2 E3 inh | STAT1 activator | p97 inhibitor
O=C/C(=C\Nc1ccc(C(=O)N2CCOCC2)cc1)c1nc2ccccc2o1 | - | - | - | - | - | -
COC(=O)CN1C2=NCCCN2c2ccccc21 | - | - | - | - | - | -
CCN(CC(=O)Nc1ccc(N2CCOCC2)cc1)C(=O)COc1ccccc1OC | - | - | - | - | - | -
CCCCn1c(N)c(N(CC)C(=O)CSc2nnnn2-c2cc(C)ccc2C)c(=O)[nH]c1=O | - | - | - | - | - | -
CCn1c(C)c(C(C)=O)c(N2CCN(C(=O)c3ccco3)CC2)nc1=S | - | - | - | - | - | -
COc1ccc(C)cc1C1=Nc2ccccc2C1(C)C | - | - | - | 30 | - | -
CC(=O)c1cccc(NC(=O)COC(=O)C2=COCCO2)c1 | - | - | - | - | - | -
COc1ccc(C(=O)Nc2cc(Cl)ccc2OC(=O)c2ccc(OC)cc2)cc1 | - | - | - | - | - | -
